Test [1] concerns Nucleic Acid. The experiment in a line: Binding affinity to Salmon sperm DNA in phosphate buffer assessed as change in melting temperature by thermal denaturation assay. Format: nucleic-acid assay. To be noted: Salmonidae. The procedure, abridged: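 UV melting of salmon sperm DNA (150 μM base) with compound (15 μM), giving a compound:base ratio of 0.1, in 10 mM sodium phosphate buffer at pH 7. Absorbance at 260 nm was followed from 20 to 90 °C at 1 °C/min, collecting five points per °C, in a 1 cm quartz cell.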

Test [2] deals with Nucleic Acid. The experiment in a line: Binding affinity to poly(dA.dT)2 DNA assessed as large induced CD signal at 0.5 mM by circular dichroism study. Format: nucleic-acid assay.
The subject of test [3] is Nucleic Acid. Nature of the test: Binding affinity to poly(dA.dT)2 DNA in phosphate buffer by ITC analysis. Format: nucleic-acid assay. In a few lines: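 Calorimetric titration at 25 °C of 2.48 mM compound in 10 mM phosphate buffer into poly(dA·dT)2 in the cell (2 mM). There were 29 injections, spaced 300 s apart. Heat per injection was obtained by integrating the power peak area over time.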

Test [4] relates to Nucleic Acid. The experiment in a line: Binding affinity to DNA assessed as large induced CD signal at 0.5 mM by circular dichroism study. Format: nucleic-acid assay. For orientation: Circular dichroism is widely used to follow secondary structure.
In test [5] the test system is Nucleic Acid. Nature of the test: Binding affinity to poly(dA.dT)2 DNA in phosphate buffer assessed as change in melting temperature by thermal denaturation assay.
Test [6] relates to Nucleic Acid. Nature of the test: Binding affinity to AATT DNA by SPR analysis. Format: nucleic-acid assay. The procedure, abridged: (§1)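 Biosensor analysis against three immobilized DNA hairpin duplexes in degassed MES buffer (10 mM MES, 1 mM EDTA, 92 mM NaCl, 0.0005% v/v P20, pH 6.25) at 25 °C. A ligand concentration series was injected at 20 μL/min for 5 min, then dissociated for 5 min, with NaCl/NaOH regeneration. K was fitted from steady-state RU versus free ligand using a two-site binding equation.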
In general terms: Surface plasmon resonance follows binding to a sensor surface in real time, without labels.

Test [7] concerns Nucleic Acid. Nature of the test: Binding affinity to (AT)4 DNA by SPR analysis. Format: nucleic-acid assay. In a few lines:
as §1

For test [8], the system named is Nucleic Acid. The experiment in a line: Binding affinity to (GC)4 DNA by SPR analysis. Format: nucleic-acid assay. The procedure, abridged:
as §1

For test [9], the system named is Nucleic Acid. The experiment in a line: Binding affinity to poly(dA).poly(dT) DNA in MES buffer assessed as change in melting temperature by thermal denaturation assay. Format: nucleic-acid assay.

Broadly, the ΔTm is the shift of the melting midpoint relative to a reference.

The source made the active and inactive calls. No cut-off for these calls is given here.

Consider `N=C(N)Nc1ccc(NC(=O)c2ccc(NC3=NCCN3)cc2)cc1`, for which the shift in melting temperature (ΔTm) in the test with Nucleic Acid [1] was 10 °C; in the test on Nucleic Acid [5], 26.1 °C. In addition, the result with Nucleic Acid [2] and with Nucleic Acid [4] was Active. The K in the test with Nucleic Acid [3] is 1.54 ×10⁵ /M.

For the compound `O=C(Nc1ccc(NC2=NCCN2)cc1)c1ccc(NC2=NCCN2)cc1`, the thermal shift (ΔTm) in the test with Nucleic Acid [1] is 12.5 °C; with Nucleic Acid [5], 29 °C. Further, the K in the test on Nucleic Acid [6] was 93.7 ×10⁵ /M; with Nucleic Acid [7] it was 47.7 ×10⁵ /M; with Nucleic Acid [8], less than 1 ×10⁵ /M; in the test on Nucleic Acid [3] it was 4.9 ×10⁵ /M. The outcome in the test on Nucleic Acid [2] and in the test with Nucleic Acid [4] was Active.

In the case of `Nc1ccc2cc3ccc(N)cc3nc2c1`, the K in the test on Nucleic Acid [6] turned out to be 5.7 ×10⁵ /M; with Nucleic Acid [7], 12.2 ×10⁵ /M; in the test on Nucleic Acid [8] it was 6.5 ×10⁵ /M.

Regarding `N=C(N)Nc1ccc(NC(=O)c2ccc(N)cc2)cc1`, the ΔTm in the test on Nucleic Acid [1] stood at 1 °C. For the same compound, the outcome with Nucleic Acid [9] and in the test with Nucleic Acid [5] was inactive.

Consider `N=C(N)Nc1ccc(Nc2ccc(N=C3NCCN3)cc2)cc1`, for which the K with Nucleic Acid [6] is 6.4 ×10⁵ /M; in the test on Nucleic Acid [8], less than 1 ×10⁵ /M.

For `N=C(N)Nc1ccc(NC(=O)c2ccc(NC(=N)N)cc2)cc1`, the ΔTm is 11 °C in the test on Nucleic Acid [1] and 20 °C with Nucleic Acid [5]. Further, the K was 71 ×10⁵ /M in the test with Nucleic Acid [6], 18 ×10⁵ /M in the test with Nucleic Acid [7] and less than 1 ×10⁵ /M with Nucleic Acid [8]. Also, the outcome with Nucleic Acid [2] and with Nucleic Acid [4] was Active.

Turning to `N=C(N)Nc1ccc(C(=O)c2ccc(N=C3NCCN3)cc2)cc1`, the K with Nucleic Acid [6] came to 2.7 ×10⁵ /M.

As for `Nc1ccc(C(=O)Nc2ccc(NC3=NCCN3)cc2)cc1`, the ΔTm with Nucleic Acid [1] worked out at 2 °C. Further, the result with Nucleic Acid [9] and in the test with Nucleic Acid [5] was inactive.
